Measured values reported in ChEMBL document CHEMBL4196116, “3-Aryl-1,2,4-oxadiazole Derivatives Active Against Human Rhinovirus” (ACS Med Chem Lett, 2018).

How the values were obtained:
[1] = system: rhinovirus B14; experiment: Antiviral activity against Human rhinovirus B14 infected in human H1HeLa cells assessed as inhibition of viral replication after 3 days by MTT assay; type: functional, organism-based; conditions: Rhinovirus B, H1-HeLa, 72 h
In short: (§1)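 Anti-rhinovirus EC50 against hRV-B14, -A21 and -A71 determined in H1HeLa cells. Read-out is MTT cell viability. EC50 is the concentration that inhibits viral replication by 50%. Pleconaril serves as reference.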

[2] = Metabolic stability in rat liver microsomes assessed as parent compound remaining at 1 uM after 30 mins in presence of NADPH by LC/MS/MS analysis; type: ADME, microsome; conditions: read-out: Stability
In short: (§2)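 Phase I metabolic stability in rat or human liver microsomes, reported as % parent remaining after 30 min. Buspirone serves as reference. Values are mean ± SD of at least three independent experiments.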

[3] = Metabolic stability in human liver microsomes assessed as parent compound remaining at 1 uM after 30 mins in presence of NADPH by LC/MS/MS analysis; type: ADME, microsome; conditions: read-out: Stability; in short: as §2
[4] = Cytotoxicity against human H1HeLa cells assessed as reduction in cell viability after 3 days by MTT assay; type: cell-based, H1-HeLa
[5] = system: rhinovirus A21; experiment: Antiviral activity against Human rhinovirus A21 infected in human H1HeLa cells assessed as inhibition of viral replication after 3 days by MTT assay; type: functional, organism-based; conditions: Rhinovirus A, H1-HeLa, 72 h; in short: as §1
[6] = Antiviral activity against Human rhinovirus A71 infected in human H1HeLa cells assessed as inhibition of viral replication after 3 days by MTT assay; type: functional, cell-based; conditions: Rhinovirus A, H1-HeLa, 72 h; in short: as §1
[7] = AUCt in Sprague-Dawley rat at 5 mg/kg, iv by LC/MS/MS analysis; type: ADME, organism-based; conditions: in vivo
In short: (§3)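 Male Sprague–Dawley rats, n = 3, given 5 mg·kg–1 intravenously or 10 mg·kg–1 orally. Plasma deproteinized in acetonitrile and assayed by LC–MS/MS. Parameters derived from concentration–time data by noncompartmental analysis. Values reported as mean ± standard deviation.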

[8] = Cmax in Sprague-Dawley rat at 10 mg/kg, po by LC/MS/MS analysis; type: ADME, organism-based; set-up: dose 10 mg/kg, route oral; conditions: in vivo; in short: as §3
[9] = Volume of distribution at steady state in Sprague-Dawley rat at 5 mg/kg, iv by LC/MS/MS analysis; type: ADME, organism-based; conditions: in vivo, read-out: Vdss; in short: as §3
[10] = AUC (infinity) in Sprague-Dawley rat at 10 mg/kg, po by LC/MS/MS analysis; type: ADME, organism-based; set-up: dose 10 mg/kg, time infinity, route oral; conditions: in vivo; in short: as §3
[11] = Clearance in Sprague-Dawley rat at 5 mg/kg, iv by LC/MS/MS analysis; type: ADME, organism-based; conditions: in vivo; in short: as §3
[12] = Terminal half life in Sprague-Dawley rat at 5 mg/kg, iv by LC/MS/MS analysis; type: ADME, organism-based; conditions: in vivo, read-out: beta t1/2 (converted); in short: as §3
[13] = Terminal half life in Sprague-Dawley rat at 10 mg/kg, po by LC/MS/MS analysis; type: ADME, organism-based; conditions: in vivo, read-out: beta t1/2 (converted); in short: as §3
[14] = Oral bioavailability in Sprague-Dawley rat at 10 mg/kg by LC/MS/MS analysis; type: ADME, organism-based; conditions: in vivo; in short: as §3
[15] = Tmax in Sprague-Dawley rat at 10 mg/kg, po by LC/MS/MS analysis; type: ADME, organism-based; conditions: in vivo; in short: as §3
[16] = AUCt in Sprague-Dawley rat at 10 mg/kg, po by LC/MS/MS analysis; type: ADME, organism-based; conditions: in vivo; in short: as §3
[17] = AUC (infinity) in Sprague-Dawley rat at 5 mg/kg, iv by LC/MS/MS analysis; type: ADME, organism-based; set-up: dose 5 mg/kg, route intravenous, time infinity; conditions: in vivo; in short: as §3

SMILES | EC50 [1] [nM] | CC50 at 72 h [4] [nM] | EC50 [5] [nM] | EC50 [6] [nM] | further results
CNC(=O)c1cc(Oc2c(C)cc(-c3noc(C(C)C)n3)cc2C)ccn1 | 300 | 7400 | 69 | 11 | remaining at 0.5 h, 1 µM [2]: 37.1%; remaining at 0.5 h, 1 µM [3]: 61.1%
CNC(=O)c1cc(Oc2ccc3c(C)c(-c4noc(C(C)C)n4)sc3c2)ccn1 | 73 | 5500 | 300 | 13 | remaining at 0.5 h, 1 µM [2]: 99.2%; remaining at 0.5 h, 1 µM [3]: 69.8%
CNC(=O)c1cc(Oc2cccc(-c3noc(CC(C)C)n3)c2)ccn1 | > 19100 | 19100 | 2700 | 370 | –
CNC(=O)c1cc(Oc2ccc(-c3noc(CC(C)C)n3)cc2)ccn1 | > 23400 | 23400 | 2200 | 340 | –
CNC(=O)c1cc(Oc2ccc3c(C)c(-c4noc(C5CC5)n4)sc3c2)ccn1 | 470 | 6800 | 60 | 31 | –
CCc1nc(-c2ccc(Oc3ccnc(C(=O)NC)c3)cc2)no1 | 1100 | 43700 | 130 | 31 | –
CNC(=O)c1cc(Oc2ccc(-c3noc(C4CC4)n3)cc2)ccn1 | 520 | 32300 | 400 | 50 | –
CNC(=O)c1cc(Oc2ccc(-c3noc(C(F)(F)F)n3)cc2)ccn1 | 9300 | 35000 | > 35000 | 1600 | –
Cc1cc(-c2noc(C(C)C)n2)cc(C)c1Oc1ccnc(C(=O)N(C)C)c1 | > 1800 | 1800 | > 1800 | > 1800 | –
CNC(=O)c1cc(Oc2cccc(-c3noc(COC)n3)c2)ccn1 | > 100000 | > 100000 | 40300 | 2000 | –
CNC(=O)c1cc(Oc2ccc(-c3noc(COC)n3)cc2)ccn1 | 8300 | 63400 | 2100 | 1700 | –
O=C1CC2(CCCC2)CC(=O)N1CCCCN1CCN(c2ncccn2)CC1 [BUSPIRONE] | – | – | – | – | remaining at 0.5 h, 1 µM [2]: 0.1%; remaining at 0.5 h, 1 µM [3]: 3.5%
CC(C)c1nc(-c2ccc(Oc3ccnc(C(=O)N(C)C)c3)cc2)no1 | 280 | 9000 | > 9000 | > 9000 | –
CNC(=O)c1cc(Oc2ccc(-c3noc(C(C)C)n3)cc2C)ccn1 | 73 | 8900 | 29 | 2.5 | remaining at 0.5 h, 1 µM [2]: 35.1%; remaining at 0.5 h, 1 µM [3]: 9.9%
CNC(=O)c1cc(Oc2ccc(-c3noc(C(C)C)n3)c(C)c2)ccn1 | 66 | 30500 | 22 | 3.7 | AUC(0-t) [7]: 31300 ng·h/mL; Cmax [8]: 3900 ng/mL; remaining at 0.5 h, 1 µM [2]: 59.6%; Vd [9]: 0.611 L/kg; remaining at 0.5 h, 1 µM [3]: 40.7%; AUC(0-inf) [10]: 17400 ng·h/mL; clearance [11]: 2.63 mL/min/kg; half-life [12]: 4.6 h; half-life [13]: 3.2 h; bioavailability [14]: 27.8%; Tmax [15]: 2.7 h; AUC(0-t) [16]: 17400 ng·h/mL; AUC(0-inf) [17]: 31800 ng·h/mL
Cc1cc(-c2noc(C(C)C)n2)ccc1Oc1ccnc(C(=O)N(C)C)c1 | 490 | 1400 | > 1400 | > 1400 | –
CNC(=O)c1cc(Oc2ccc(-c3noc(C)n3)cc2)ccn1 | 33700 | > 100000 | 8700 | 1600 | –
CNC(=O)c1cc(Oc2ccc3cc(-c4noc(C)n4)ccc3c2)ccn1 | 1700 | 6900 | 110 | 8.4 | –
CNC(=O)c1cc(Oc2cccc(-c3noc(C(C)C)n3)c2)ccn1 | 12800 | 54200 | 2100 | 150 | –
CNC(=O)c1cc(Oc2ccc3c(C)c(-c4noc(C(F)(F)F)n4)sc3c2)ccn1 | 2000 | > 100000 | 990 | 300 | –
CNC(=O)c1cc(Oc2ccc3c(C)c(-c4noc(C)n4)sc3c2)ccn1 | 650 | > 100000 | 59 | 61 | –
CNC(=O)c1cc(Oc2ccc(-c3noc(C(C)C)n3)nc2)ccn1 | 11500 | > 100000 | 39100 | 6700 | –
CCc1nc(-c2sc3cc(Oc4ccnc(C(=O)NC)c4)ccc3c2C)no1 | 430 | 5200 | 77 | 14 | –
CCc1nc(-c2ccc(Oc3ccnc(C(=O)NC)c3)c(C)c2)no1 | 390 | 25200 | 230 | 3.9 | –
CNC(=O)c1cc(Oc2ccc(-c3noc(C4CC4)n3)cc2C)ccn1 | 340 | 20000 | 400 | 12 | –
CNC(=O)c1cc(Oc2ccc(-c3noc(C(C)C)n3)cc2)ccn1 | 73 | 16100 | 380 | 34 | –
CNC(=O)c1cc(Oc2ccc3c(C)c(C(=O)OC(C)C)sc3c2)ccn1 | – | – | – | – | remaining at 0.5 h, 1 µM [2]: 1%; remaining at 0.5 h, 1 µM [3]: 42.7%
Cc1cc(CCCOc2c(C)cc(-c3noc(C(F)(F)F)n3)cc2C)on1 [PLECONARIL] | 92 | – | – | 9.4 | –
